Calls of active or inactive are those of the source.
Experiments:
[1] = tested on: Escherichia coli; experiment: Inhibition of large ribosomal subunit assembly in Escherichia coli assessed as accumulation of 23S rRNA in 70S and 50S fractions at 7 ug/ml after 2 hrs by sucrose gradient fractionation at 25 degC; format: functional, organism-based
Method in brief: (§1)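 MG1655 grown in 2× YT at 25 or 37°C to A600 0.2, then drug added (final concentration as per line). Incubated 2 h at 25°C or 1 h at 37°C. Freeze-thaw lysis used lysozyme and DNase I. Lysate was run on a 10–25% sucrose gradient in buffer D, pH 8, for 13.5 h at 4°C. Fraction RNA was dot-blotted with 32P-labelled 16S/23S oligonucleotide probes, loading 0.2 pmol 50S-fraction 23S RNA.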

[2] = tested on: Escherichia coli; experiment: Inhibition of large ribosomal subunit assembly in Escherichia coli assessed as accumulation of 23S rRNA in 40S fraction at 7 ug/ml after 2 hrs by sucrose gradient fractionation at 25 degC; format: functional, organism-based; method in brief: as §1
[3] = tested on: Escherichia coli; experiment: Inhibition of small ribosomal subunit assembly in Escherichia coli assessed as accumulation of 16S rRNA at 7 ug/ml after 2 hrs by sucrose gradient fractionation at 25 degC; format: functional, organism-based; method in brief: as §1
[4] = tested on: Escherichia coli; experiment: Inhibition of large ribosomal subunit assembly in Escherichia coli assessed as accumulation of 23S rRNA in 70S and 50S fractions at 7 ug/ml after 1 hr by sucrose gradient fractionation at 37 degC; format: functional, organism-based; method in brief: as §1
[5] = tested on: Escherichia coli; experiment: Inhibition of large ribosomal subunit assembly in Escherichia coli assessed as accumulation of 23S rRNA in 40S fraction at 7 ug/ml after 1 hr by sucrose gradient fractionation at 37 degC; format: functional, organism-based; method in brief: as §1
[6] = tested on: Escherichia coli; experiment: Inhibition of small ribosomal subunit assembly in Escherichia coli assessed as accumulation of 16S rRNA at 7 ug/ml after 1 hr by sucrose gradient fractionation at 37 degC; format: functional, organism-based; method in brief: as §1
[7] = tested on: Escherichia coli; experiment: Inhibition of ribosomal subunit assembly in Escherichia coli assessed as accumulation of partially processed 23S rRNA in 30S, 40S and 50S fractions at 100 ug/ml after 1 hr by primer extension analysis at 37 degC; format: functional, organism-based
Method in brief: (§2)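 Ribosomes from MG1655 drug-treated in 2× YT (1 h at 37°C or 2 h at 25°C from A600 0.2) were separated on 10–25% sucrose gradients. RNA was isolated from fractions by isopropanol precipitation and guanidinium thiocyanate/silica binding. 5′ ends of 23S and 16S rRNA were mapped by reverse transcription from specific primers, alongside sequencing lanes.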

[8] = tested on: Escherichia coli; experiment: Inhibition of ribosomal subunit assembly in Escherichia coli assessed as accumulation of partially processed 23S rRNA in 30S, 40S and 50S fractions at 7 ug/ml after 1 hr by primer extension analysis at 37 degC; format: functional, organism-based; method in brief: as §2
[9] = tested on: Escherichia coli; experiment: Inhibition of ribosomal subunit assembly in Escherichia coli assessed as accumulation of partially processed 23S rRNA in 30S, 40S and 50S fractions at 7 ug/ml after 2 hrs by primer extension analysis at 25 degC; format: functional, organism-based; method in brief: as §2
[10] = tested on: Escherichia coli; experiment: Inhibition of ribosomal subunit assembly in Escherichia coli assessed as accumulation of partially processed 23S rRNA in 30S, 40S and 50S fractions at 100 ug/ml after 2 hrs by primer extension analysis at 25 degC; format: functional, organism-based; method in brief: as §2
[11] = tested on: Escherichia coli; experiment: Inhibition of ribosomal subunit assembly in Escherichia coli assessed as retardation of 16S rRNA processing at 100 ug/ml after 1 hr by primer extension analysis at 37 degC; format: functional, organism-based; method in brief: as §2
[12] = tested on: Escherichia coli; experiment: Inhibition of ribosomal subunit assembly in Escherichia coli assessed as retardation of 16S rRNA processing at 7 ug/ml after 1 hr by primer extension analysis at 37 degC; format: functional, organism-based; method in brief: as §2
[13] = tested on: Escherichia coli; experiment: Inhibition of ribosomal subunit assembly in Escherichia coli assessed as retardation of 16S rRNA processing at 7 ug/ml after 2 hrs by primer extension analysis at 25 degC; format: functional, organism-based; method in brief: as §2
[14] = tested on: Escherichia coli; experiment: Inhibition of ribosomal subunit assembly in Escherichia coli assessed as retardation of 16S rRNA processing at 100 ug/ml after 2 hrs by primer extension analysis at 25 degC; format: functional, organism-based; method in brief: as §2
[15] = tested on: Escherichia coli; experiment: Inhibition of ribosomal subunit assembly in Escherichia coli assessed as reduction in mature 23S rRNA at 7 ug/ml; format: functional
[16] = tested on: Escherichia coli; experiment: Inhibition of ribosomal subunit assembly in Escherichia coli assessed as accumulation of assembly-deffective particles between 50S and 20S regions after 10 mins by sucrose gradient fractionation; format: functional, organism-based
Method in brief: (§3)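 Cells grown at 37°C in tryptone/yeast extract/NaCl to A600 0.2, then exposed to erythromycin (final 100 μg/ml) or chloramphenicol (final 7 μg/ml). After 5, 10 or 60 min, pulsed 5 min with [3H]uridine, 2 μCi per 50 ml; some samples chased 5 min with rifampin, final 500 μg/ml. Sucrose gradients cut into 40 fractions; TCA-precipitable radioactivity counted by scintillation.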

[17] = tested on: Escherichia coli; experiment: Inhibition of ribosomal subunit assembly in Escherichia coli assessed as accumulation of assembly-deffective particles between 50S and 20S regions after 60 mins by sucrose gradient fractionation; format: functional, organism-based; method in brief: as §3
[18] = tested on: Escherichia coli; experiment: Antimicrobial activity against Escherichia coli at 7 ug/ml after 8 hrs; format: functional
Method in brief: (§4)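 E. coli MG1655 culture growth followed by optical density over 8 h, with the drug-treated culture expressed relative to an untreated control culture.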

[19] = tested on: Escherichia coli; experiment: Inhibition of large ribosomal subunit assembly in Escherichia coli assessed as accumulation of 23S rRNA in 70S and 50S fractions at 100 ug/ml after 2 hrs by sucrose gradient fractionation at 25 degC; format: functional, organism-based; method in brief: as §1
[20] = tested on: Escherichia coli; experiment: Inhibition of large ribosomal subunit assembly in Escherichia coli assessed as accumulation of 23S rRNA in 40S fraction at 100 ug/ml after 2 hrs by sucrose gradient fractionation at 25 degC; format: functional, organism-based; method in brief: as §1
[21] = tested on: Escherichia coli; experiment: Inhibition of small ribosomal subunit assembly in Escherichia coli assessed as accumulation of 16S rRNA at 100 ug/ml after 2 hrs by sucrose gradient fractionation at 25 degC; format: functional, organism-based; method in brief: as §1
[22] = tested on: Escherichia coli; experiment: Inhibition of large ribosomal subunit assembly in Escherichia coli assessed as accumulation of 23S rRNA in 70S and 50S fractions at 100 ug/ml after 1 hr by sucrose gradient fractionation at 37 degC; format: functional, organism-based; method in brief: as §1
[23] = tested on: Escherichia coli; experiment: Inhibition of large ribosomal subunit assembly in Escherichia coli assessed as accumulation of 23S rRNA in 40S fraction at 100 ug/ml after 1 hr by sucrose gradient fractionation at 37 degC; format: functional, organism-based; method in brief: as §1
[24] = tested on: Escherichia coli; experiment: Inhibition of small ribosomal subunit assembly in Escherichia coli assessed as accumulation of 16S rRNA at 100 ug/ml after 1 hr by sucrose gradient fractionation at 37 degC; format: functional, organism-based; method in brief: as §1
[25] = tested on: Escherichia coli; experiment: Inhibition of ribosomal subunit assembly in Escherichia coli assessed as reduction in mature 23S rRNA at 100 ug/ml; format: functional
[26] = tested on: Escherichia coli; experiment: Inhibition of ribosomal subunit assembly in Escherichia coli assessed as reduction in mature 23S rRNA at 7 ug/ml in presence of E-peptide; format: functional
[27] = tested on: Staphylococcus aureus; experiment: Antimicrobial activity against Staphylococcus aureus UCN18 with A2059G mutation in rrl allele; format: functional
Method in brief: (§5)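 Clinical S. aureus isolates carrying rRNA operon mutations: UCN14 has A2058T in 4 of 5 rrl alleles, UCN17 has A2058G in 4 of 6, and UCN18 has A2059G in 3 of 5. MIC was determined for erythromycin by microbroth dilution in 96-well plates.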

[28] = tested on: Staphylococcus aureus; experiment: Antimicrobial activity against Staphylococcus aureus UCN14 with A2058T mutation in rrl allele; format: functional; method in brief: as §5
[29] = tested on: Staphylococcus aureus; experiment: Antimicrobial activity against Staphylococcus aureus UCN17 with A2058G mutation in rrl allele; format: functional; method in brief: as §5
[30] = tested on: Escherichia coli; experiment: Antimicrobial activity against Escherichia coli at 100 ug/ml after 8 hrs; format: functional; method in brief: as §4

O=C(N[C@H](CO)[C@H](O)c1ccc([N+](=O)[O-])cc1)C(Cl)Cl [CHLORAMPHENICOL]
50%: inhibition at 7 µg/mL [15]
active: inhibition [1] | inhibition [2] | inhibition [3] | inhibition [4] | inhibition [5] | inhibition [6] | inhibition [7] | inhibition [8] | inhibition [9] | inhibition [10] | inhibition [11] | inhibition [12] | inhibition [13] | inhibition [14] | inhibition [16] | inhibition [17]
70%: Activity [18]

CC[C@H]1OC(=O)[C@H](C)[C@@H](O[C@H]2C[C@@](C)(OC)[C@@H](O)[C@H](C)O2)[C@H](C)[C@@H](O[C@@H]2O[C@H](C)C[C@H](N(C)C)[C@H]2O)[C@](C)(O)C[C@@H](C)C(=O)[C@H](C)[C@@H](O)[C@]1(C)O [ERYTHROMYCIN]
512 µg/mL: MIC [27] | MIC [28] | MIC [29]
30%: inhibition at 100 µg/mL [25]
active: inhibition [19] | inhibition [20] | inhibition [21] | inhibition [22] | Activity [23] | inhibition [24] | inhibition [7] | inhibition [8] | inhibition [9] | inhibition [10] | inhibition [11] | inhibition [12] | inhibition [13] | inhibition [14] | inhibition [16] | inhibition [17]
60%: inhibition at 7 µg/mL [26]
70%: Activity [30]

— ChEMBL document CHEMBL1649123, “Erythromycin- and chloramphenicol-induced ribosomal assembly defects are secondary effects of protein synthesis inhibition” (2009)
